ABCB6 inh MLPCN = blocks the human ABCB6 transporter; 0.19% of 360,000 active; K562-ABCB6 porphyrin accumulation, flow cytometry, 1 h; stronger effect = lower value; Q9NP58; fluorescence ratio to DMSO, % at 10 µM;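 active = fluorescence ratio to DMSO below 75%, the collection mean minus 3 SD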;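 also: signal is porphyrin accumulated inside mitochondria; lower ratio means ABCB6 inhibition with less porphyrin fluorescence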
Target sequence (Q9NP58 whole entry, looked up): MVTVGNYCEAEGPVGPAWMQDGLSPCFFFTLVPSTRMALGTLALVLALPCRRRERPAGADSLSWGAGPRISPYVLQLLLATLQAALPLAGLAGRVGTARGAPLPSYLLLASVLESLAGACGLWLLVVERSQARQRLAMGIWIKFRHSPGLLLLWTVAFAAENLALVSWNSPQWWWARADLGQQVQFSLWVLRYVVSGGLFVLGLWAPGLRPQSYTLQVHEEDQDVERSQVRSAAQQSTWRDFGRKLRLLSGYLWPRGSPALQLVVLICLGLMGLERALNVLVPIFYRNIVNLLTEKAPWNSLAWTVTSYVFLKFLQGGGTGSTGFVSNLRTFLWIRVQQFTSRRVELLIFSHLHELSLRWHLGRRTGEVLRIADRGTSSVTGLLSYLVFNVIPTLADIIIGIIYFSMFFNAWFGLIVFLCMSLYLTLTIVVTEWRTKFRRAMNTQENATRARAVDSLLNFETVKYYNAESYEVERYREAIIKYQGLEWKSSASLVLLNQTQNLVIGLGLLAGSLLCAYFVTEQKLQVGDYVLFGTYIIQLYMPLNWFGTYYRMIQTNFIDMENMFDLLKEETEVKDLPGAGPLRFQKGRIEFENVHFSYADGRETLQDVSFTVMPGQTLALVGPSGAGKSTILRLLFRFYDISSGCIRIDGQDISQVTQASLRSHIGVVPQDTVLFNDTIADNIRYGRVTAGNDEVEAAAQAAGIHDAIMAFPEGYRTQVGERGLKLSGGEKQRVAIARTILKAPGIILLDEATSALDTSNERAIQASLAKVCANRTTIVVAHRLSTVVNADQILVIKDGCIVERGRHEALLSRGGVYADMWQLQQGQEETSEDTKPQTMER
AHR act = activates the human aryl hydrocarbon receptor; AHR-responsive luciferase reporter cells, luminescence; activation, % at 5 µM; 2.5% of 320,000 active; AID 2796; in the data active = activation above about 47%
STAT3 act = activators of IL-6 induced STAT3 signaling. U3A cells, IL-6 STAT3-luciferase reporter, luminescence; 100% = signal with IL-6 EC80 alone. activation (% of control), % at 5.6 µM. 0.91% of 190,000 active. AID 871;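 active = activation above the screen-wide mean of compound activation plus 3 SD, cut at about 130% in these data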
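Test system: Human STAT1-deficient U3A cells with stable STAT3-luciferase reporter | Also added: Interleukin-6, 33 ng/mL | Timing: Compound pre-incubation 1 h before IL-6, then 6 h stimulation at 37 °C | Technique: Luciferase reporter luminescence | Read-out: Percent of IL-6-only median luminescence | Benchmarks: IL-6-only wells as 100% reference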
FXN GAA850 act = increases GAA850 frataxin promoter reporter activity. 0.56% of 360,000 active. activation, % at 6 µM. HEK293 lucGAA850 FXN promoter luciferase reporter, 24 h; percent of 10 µM SAHA response. AID 540364;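 active = activation above the average of all compounds screened plus 3 SD, cutoff fixed separately per campaign, cut at about 7.5% in these data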
GAA30 counter = counter-screen for GAA850 frataxin promoter activators: GAA30 promoter activation | shares compounds with FXN GAA850 act | 66% of 1,900 active | AID 588350 | activation, % at 6 µM | HEK293 lucGAA30 FXN promoter luciferase, 24 h; DMSO = 0%, 5 µM ipriflavone = 100%;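 active = mean activation above the mean of solvent-only control wells plus 3 SD, cut at about 22% in these data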;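 also: counterscreen of GAA850 promoter hits where activity marks nonselective or luminescence artifacts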
GAA850 confirm = confirmation of GAA850 frataxin (FXN) promoter activators; AID 588351; shares compounds with FXN GAA850 act; 86% of 1,900 active; HEK293 lucGAA850 FXN promoter luciferase reporter, 24 h; 100% = activation by SAHA; activation, % at 6 µM;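 active = mean activation above a set limit taken from the primary screen, cut at about 8% in these data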
Large screens that a line does not name were inactive (follow-up assays come after a bar, where shown). Rows were chosen to be rich in hits. Some 3.3% of all compounds tested hit in one or more screens of this group.

CCCN(C)C1CN(Cc2cn(CCCC(=O)OC)nn2)S(=O)(=O)C1 (stereo not drawn)	none (no result: AHR act, STAT3 act, FXN GAA850 act)
Cc1cccc(Nc2nc3ccccc3n3nnnc23)c1	none
COc1cc(NC(=O)c2ccccc2)c(OC)cc1NC(=O)Cc1ccc(Br)cc1	none (no result: STAT3 act)
CC1CCN(CC(CS(=O)(=O)c2ccc([N+](=O)[O-])cc2)N2CCC(C)CC2)CC1 (stereo not drawn)	FXN GAA850 act 9.7 (no result: STAT3 act) | GAA30 counter 61 | GAA850 confirm 16
O=C(CSC1=NCCN1)Nc1cccc(C(F)(F)F)c1	FXN GAA850 act 9.6 | GAA30 counter 25 | GAA850 confirm 21
Cc1ccc(N(C(=O)Cc2cccs2)C(C(=O)NC2CCCCC2)c2ccccn2)cc1C (stereo not drawn)	FXN GAA850 act 13 | GAA30 counter inactive | GAA850 confirm 11
COc1cccc(-c2nc(N3CCCCC3)c3ccccc3n2)c1O	none (no result: STAT3 act)
Cc1ccc(NC(=O)c2ccc([N+](=O)[O-])o2)c(C)c1	none
COc1cc2ccccc2nn1	none (no result: STAT3 act)
CCOC(=O)c1sc(=NC(=O)c2ccccc2Br)n(C)c1C	FXN GAA850 act 11 (no result: STAT3 act) | GAA30 counter 106 | GAA850 confirm 29
COC(=O)c1ccc2nc(NC(=O)C3CCCCC3)sc2c1	none
N/C(=N\OC(=O)c1cccs1)c1ccccc1	FXN GAA850 act 7.7 | GAA30 counter 99 | GAA850 confirm 28
COCC(C)NC(=O)NC1(C(F)(F)F)Oc2ccc(Cl)cc2O1 (stereo not drawn)	FXN GAA850 act 10 | GAA30 counter inactive | GAA850 confirm 18
COc1ccc(-c2cc(C(F)(F)F)nc(S(=O)(=O)CCCC(=O)Nc3cccc(O)c3)n2)cc1OC	FXN GAA850 act 9.3 (no result: AHR act) | GAA30 counter 40 | GAA850 confirm 32
OCCC1CN(Cc2ccc3nsnc3c2)CCN1CCc1ccccc1 (stereo not drawn)	none
CCCCN(C(=O)C1CCCC1)c1c(N)n(CC(C)C)c(=O)[nH]c1=O	none (no result: STAT3 act)
CC(C)(C)c1csc(NC(=O)CS(=O)(=O)c2ccccc2)n1	FXN GAA850 act 7.9 (no result: STAT3 act) | GAA30 counter 51 | GAA850 confirm 15
CC(=O)OC[C@H]1O[C@H](C/C=N/OC[C@@H](O)[C@H]2O[C@@H]3OC(C)(C)O[C@@H]3[C@H]2O)C=C[C@@H]1OC(C)=O	none (no result: ABCB6 inh MLPCN, FXN GAA850 act)
CCOc1cc(N2CCOCC2)c(OCC)cc1NC(=O)c1ccc(-n2ccnc2)c([N+](=O)[O-])c1	none (no result: STAT3 act)
COCCOC(=O)c1c(C)oc2ccc(NS(=O)(=O)c3cccs3)cc12	FXN GAA850 act 8.6 | GAA30 counter inactive | GAA850 confirm inactive
CC(=O)Nc1ccc(NC(=O)/C=C/c2cccc(C(F)(F)F)c2)cc1	none
O/N=C/c1ccn(-c2ccc(Br)cc2)c1	none
O=S(=O)(c1cccs1)N1CCN(c2ccccc2F)CC1	FXN GAA850 act 7.7 (no result: STAT3 act) | GAA30 counter inactive | GAA850 confirm inactive
O=C(Nc1ccc2c(c1)OCO2)Nc1ccc(F)cc1F	none (no result: STAT3 act)
CC(=O)N(C1CC(C)C(C#N)(C#N)C1(C#N)C#N)N(C)C (stereo not drawn)	FXN GAA850 act 9.9 | GAA30 counter inactive | GAA850 confirm inactive
Cn1/c(=N/N=C/c2ccccn2)sc2ccccc21	FXN GAA850 act 10 (no result: AHR act) | GAA30 counter 114 | GAA850 confirm 35
O=C(NCc1ccncc1)c1csc([C@@H]2C[C@H](O)[C@@H](CO)O2)n1	ABCB6 inh MLPCN inconclusive (no result: AHR act, STAT3 act)
CSc1nc(N(C)C)c2ccccc2n1	none
O=C(NC1CCCCC1)C(c1cccs1)N(C(=O)Cc1c[nH]c2ccccc12)c1ccc(F)cc1 (stereo not drawn)	FXN GAA850 act 10 | GAA30 counter inactive | GAA850 confirm inactive
O=C(Nc1ccc(Nc2ccccc2)cc1)c1cc([N+](=O)[O-])ccc1Cl	none (no result: STAT3 act)
COc1cc(NC(=O)Cn2ncc3c2-c2ccccc2OC3)cc(OC)c1OC	none
C[C@H](CO)N1C[C@H](C)[C@H](CN(C)S(=O)(=O)c2cccs2)Oc2ccc(NC(=O)Nc3ccc4c(c3)OCO4)cc2CC1=O	FXN GAA850 act 10 (no result: STAT3 act) | GAA30 counter inactive | GAA850 confirm 11

High-throughput results as filed in PubChem.
